# Assay results pooled from the literature.
# Each line is one published result; the experiments were not run side by side.
# Cell line: HOP-62
# Read-out: cell growth or viability
SMILES,method,tested at,time,quantity,value
O=C1NCCc2[nH]c(-c3ccncc3)cc21,,,,IC50,9.94 µM
COc1ccc(-c2ccc(-c3ccc(C(=N)N)nc3)s2)cc1,SRB,,,GI50,1.8 µM
c1ccc2cc(Cn3cc[n+](Cc4ccc5ccccc5c4)c3)ccc2c1,SRB,,,TGI,17 µM
COc1ccc(C(=O)/C=C/c2cccc3ccccc23)cc1S(N)(=O)=O,SRB,10 µM,,inhibition,82%
O=C1NC(=NCc2cccs2)S/C1=C\c1ccc2ncccc2c1,,,,IC50,> 10 µM
COc1cccc2c1C(=O)c1c(O)c3c(c(O)c1C2=O)C[C@@](O)(C(=O)CO)C[C@@H]3O[C@H]1C[C@H](N)[C@H](O)[C@H](C)O1,SRB,10 µg/mL,48 h,inhibition,98.9%
COc1ccc(C(=O)/C=C/c2c(F)cccc2Cl)cc1S(N)(=O)=O,SRB,,48 h,GI50,3 µM
COc1ccc(-c2ccc(-c3ccc(C(=N)N)nc3)s2)cc1Cl,SRB,,,GI50,1.9 µM
CCCc1n(Cc2ccc3ccccc3n2)cc[n+]1Cc1ccc2ccccc2n1,SRB,,,TGI,19.4 µM
COc1cccc(Oc2ccccc2NC(=O)CNC(=O)c2cccc3ccccc23)c1,SRB,,48 h,GI50,0.302 µM
O=C1Nc2ccccc2C1=NNc1nnc2n1N=C(c1ccccc1)CS2,SRB,10 µM,,inhibition,54%
CCCCc1n(Cc2ccc3ccccc3n2)cc[n+]1Cc1ccc2ccccc2n1,SRB,,,TGI,12 µM
